Experimental data taken from ChEMBL document CHEMBL2062460, “Disubstituted thiourea derivatives and their activity on CNS: synthesis and biological evaluation” (Eur J Med Chem, 2012).
≈ marks a conversion by molar mass, not a printed value. Calls of active or inactive are those of the source. The rule behind the calls is not given here.

Columns and labels:
Bacillus subtilis = assay: Antibacterial activity against Bacillus subtilis ATCC 6633 at 400 ug/disc after 18 hrs by disc diffusion method; type: functional; settings: ATCC 6633, 18 h, read-out: DIZ
In short: (§1)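 Disc diffusion per CLSI on Mueller–Hinton II agar; 9 mm paper discs loaded from methanol or DMSO solutions to 400 µg per disc, dried; growth inhibition zone diameter read after 18 h at 35 °C.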

[1] = test system: Staphylococcus epidermidis; assay: Antibacterial activity against Staphylococcus epidermidis ATCC 12228 at 400 ug/disc after 18 hrs by disc diffusion method; type: functional; in short: as §1
Enterococcus hirae = assay: Antibacterial activity against Enterococcus hirae ATCC 10541 at 400 ug/disc after 18 hrs by disc diffusion method; type: functional; settings: ATCC 10541, 18 h, read-out: DIZ; in short: as §1
Staphylococcus aureus [2] = assay: Antibacterial activity against Staphylococcus aureus ATCC 25923 at 400 ug/disc after 18 hrs by disc diffusion method; type: functional; settings: ATCC 25923, 18 h, read-out: DIZ; in short: as §1
Staphylococcus aureus [3] = assay: Antibacterial activity against Staphylococcus aureus ATCC 29213 at 400 ug/disc after 18 hrs by disc diffusion method; type: functional; settings: ATCC 29213, 18 h, read-out: DIZ; in short: as §1
Bacillus cereus = assay: Antibacterial activity against Bacillus cereus ATCC 11778 at 400 ug/disc after 18 hrs by disc diffusion method; type: functional; settings: ATCC 11778, 18 h, read-out: DIZ; in short: as §1
Micrococcus luteus [4] = assay: Antibacterial activity against Micrococcus luteus ATCC 9341 at 400 ug/disc after 18 hrs by disc diffusion method; type: functional; settings: ATCC 9341, 18 h, read-out: DIZ; in short: as §1
Escherichia coli = assay: Antibacterial activity against Escherichia coli ATCC 10538 at 400 ug/disc after 18 hrs by disc diffusion method; type: functional, organism-based; in short: as §1
Proteus vulgaris = assay: Antibacterial activity against Proteus vulgaris NCTC 4635 at 400 ug/disc after 18 hrs by disc diffusion method; type: functional, organism-based; in short: as §1
[5] = test system: Bordetella bronchiseptica; assay: Antibacterial activity against Bordetella bronchiseptica ATCC 4617 at 400 ug/disc after 18 hrs by disc diffusion method; type: functional, organism-based; in short: as §1
Candida albicans = assay: Antifungal activity against Candida albicans ATCC 90028 at 400 ug/disc after 18 hrs by disc diffusion method; type: functional, organism-based
In short: (§2)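 Yeasts tested by disc diffusion (CLSI) on RPMI agar with 2% glucose; 9 mm paper discs bearing 400 µg compound from methanol or DMSO solution; inhibition zone diameter read after 18 h at 35 °C.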

Candida parapsilosis = assay: Antifungal activity against Candida parapsilosis ATCC 22019 at 400 ug/disc after 18 hrs by disc diffusion method; type: functional, organism-based; in short: as §2
Staphylococcus aureus [6] = assay: Antibacterial activity against Staphylococcus aureus NCTC 4163 after 18 hrs by twofold serial agar dilution technique; type: functional; settings: NCTC 4163, 18 h
In short: (§3)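 Twofold serial agar dilution on Mueller–Hinton II agar, following CLSI guidelines. Compounds were dissolved in methanol or DMSO and tested at final agar concentrations of 3.125–400 µg/mL. Final inoculum was 10^4 CFU/mL.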

Staphylococcus aureus [7] = assay: Antibacterial activity against Staphylococcus aureus ATCC 25923 after 18 hrs by twofold serial agar dilution technique; type: functional; settings: ATCC 25923, 18 h; in short: as §3
Staphylococcus aureus [8] = assay: Antibacterial activity against Staphylococcus aureus ATCC 29213 after 18 hrs by twofold serial agar dilution technique; type: functional; settings: ATCC 29213, 18 h; in short: as §3
[9] = test system: Staphylococcus epidermidis; assay: Antibacterial activity against Staphylococcus epidermidis ATCC 12228 after 18 hrs by twofold serial agar dilution technique; type: functional; settings: ATCC 12228, 18 h; in short: as §3
Micrococcus luteus [10] = assay: Antibacterial activity against Micrococcus luteus ATCC 10240 after 18 hrs by twofold serial agar dilution technique; type: functional; settings: ATCC 10240, 18 h
Staphylococcus aureus [11] = assay: Antibacterial activity against methicillin-susceptible Staphylococcus aureus clinical isolate 256/08 after 18 hrs by twofold serial agar dilution technique; type: functional; settings: clinical isolate 256/08, 18 h
In short: (§4)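 Clinical isolates came from patients in Warsaw Medical University Hospitals and were classed as methicillin-susceptible or -resistant. MIC was determined by twofold serial agar dilution on Mueller–Hinton II agar (CLSI), 3.125–400 µg/mL in agar, with compounds in methanol or DMSO. Inoculum was 10^4 CFU/mL and plates were read after 18 h at 35 °C.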

Staphylococcus aureus [12] = assay: Antibacterial activity against methicillin-susceptible Staphylococcus aureus clinical isolate 261/08 after 18 hrs by twofold serial agar dilution technique; type: functional; settings: clinical isolate 261/08, 18 h; in short: as §4
Staphylococcus aureus [13] = assay: Antibacterial activity against methicillin-susceptible Staphylococcus aureus clinical isolate 268/08 after 18 hrs by twofold serial agar dilution technique; type: functional; settings: clinical isolate 268/08, 18 h; in short: as §4
Staphylococcus aureus [14] = assay: Antibacterial activity against methicillin-susceptible Staphylococcus aureus clinical isolate 338/08 after 18 hrs by twofold serial agar dilution technique; type: functional; settings: clinical isolate 338/08, 18 h; in short: as §4
Staphylococcus aureus [15] = assay: Antibacterial activity against methicillin-susceptible Staphylococcus aureus clinical isolate 339/09 after 18 hrs by twofold serial agar dilution technique; type: functional; settings: clinical isolate 339/09, 18 h; in short: as §4
Staphylococcus aureus [16] = assay: Antibacterial activity against methicillin-susceptible Staphylococcus aureus clinical isolate 367/09 after 18 hrs by twofold serial agar dilution technique; type: functional; settings: clinical isolate 367/09, 18 h; in short: as §4
Staphylococcus aureus [17] = assay: Antibacterial activity against methicillin-susceptible Staphylococcus aureus clinical isolate 369/09 after 18 hrs by twofold serial agar dilution technique; type: functional; settings: clinical isolate 369/09, 18 h; in short: as §4
Staphylococcus aureus [18] = assay: Antibacterial activity against methicillin-susceptible Staphylococcus aureus clinical isolate 372/09 after 18 hrs by twofold serial agar dilution technique; type: functional; settings: clinical isolate 372/09, 18 h; in short: as §4
Staphylococcus aureus [19] = assay: Antibacterial activity against methicillin-resistant Staphylococcus aureus clinical isolate 275/08 after 18 hrs by twofold serial agar dilution technique; type: functional; settings: clinical isolate 275/08, 18 h; in short: as §4
Staphylococcus aureus [20] = assay: Antibacterial activity against methicillin-resistant Staphylococcus aureus clinical isolate 277/08 after 18 hrs by twofold serial agar dilution technique; type: functional; settings: clinical isolate 277/08, 18 h; in short: as §4
Staphylococcus aureus [21] = assay: Antibacterial activity against methicillin-resistant Staphylococcus aureus clinical isolate 306/08 after 18 hrs by twofold serial agar dilution technique; type: functional; settings: clinical isolate 306/08, 18 h; in short: as §4
Staphylococcus aureus [22] = assay: Antibacterial activity against methicillin-resistant Staphylococcus aureus clinical isolate 309/08 after 18 hrs by twofold serial agar dilution technique; type: functional; settings: clinical isolate 309/08, 18 h; in short: as §4
Staphylococcus aureus [23] = assay: Antibacterial activity against methicillin-resistant Staphylococcus aureus clinical isolate 356/09 after 18 hrs by twofold serial agar dilution technique; type: functional; settings: clinical isolate 356/09, 18 h; in short: as §4
Staphylococcus aureus [24] = assay: Antibacterial activity against methicillin-resistant Staphylococcus aureus clinical isolate 376/09 after 18 hrs by twofold serial agar dilution technique; type: functional; settings: clinical isolate 376/09, 18 h; in short: as §4
[25] = test system: Staphylococcus epidermidis; assay: Antibacterial activity against methicillin-resistant Staphylococcus epidermidis clinical isolate 311/08 after 18 hrs by twofold serial agar dilution technique; type: functional; settings: clinical isolate 311/08, 18 h; in short: as §4
[26] = test system: Staphylococcus epidermidis; assay: Antibacterial activity against methicillin-resistant Staphylococcus epidermidis clinical isolate 315/08 after 18 hrs by twofold serial agar dilution technique; type: functional; settings: clinical isolate 315/08, 18 h; in short: as §4
[27] = test system: Staphylococcus epidermidis; assay: Antibacterial activity against methicillin-resistant Staphylococcus epidermidis clinical isolate 316/08 after 18 hrs by twofold serial agar dilution technique; type: functional; settings: clinical isolate 316/08, 18 h; in short: as §4
[28] = test system: Staphylococcus epidermidis; assay: Antibacterial activity against methicillin-resistant Staphylococcus epidermidis clinical isolate 340/09 after 18 hrs by twofold serial agar dilution technique; type: functional; settings: clinical isolate 340/09, 18 h; in short: as §4
[29] = Cytotoxicity against human MT4 cells after 96 hrs by MTT assay; type: cell-based

Compound `S=C(Nc1ccc(Cl)cc1)Nc1nc[nH]n1` has a zone of inhibition at 400 µg/disc (Bacillus subtilis) of 22 mm, a zone of inhibition at 400 µg/disc ([1]; ATCC 12228, 18 h, read-out: DIZ) of 20 mm and a zone of inhibition at 400 µg/disc (Enterococcus hirae) of 23 mm. For the same compound, the zone of inhibition at 400 µg/disc (Staphylococcus aureus [2]) was 23 mm, the zone of inhibition at 400 µg/disc (Staphylococcus aureus [3]) was 17 mm and the zone of inhibition at 400 µg/disc (Bacillus cereus) was 16 mm. For the same compound, the zone of inhibition at 400 µg/disc (Micrococcus luteus [4]) was 26 mm, the “diameter of the inhibition zone (DIZ)” value (Escherichia coli) was “inactive” and the “diameter of the inhibition zone (DIZ)” value (Proteus vulgaris) was “inactive”. For the same compound, the “diameter of the inhibition zone (DIZ)” value [5] was “inactive”, the “diameter of the inhibition zone (DIZ)” value (Candida albicans) was “inactive” and the “diameter of the inhibition zone (DIZ)” value (Candida parapsilosis) was “inactive”. The MIC (Staphylococcus aureus [6]) was 25 µg/mL (≈ 98.5 µM), the MIC (Staphylococcus aureus [7]) was 25 µg/mL (≈ 98.5 µM) and the MIC (Staphylococcus aureus [8]) was 25 µg/mL (≈ 98.5 µM). The MIC [9] was 25 µg/mL (≈ 98.5 µM), the MIC (Micrococcus luteus [10]) was 25 µg/mL (≈ 98.5 µM) and the MIC (Staphylococcus aureus [11]) was 25 µg/mL (≈ 98.5 µM). The MIC (Staphylococcus aureus [12]) was 25 µg/mL (≈ 98.5 µM), the MIC (Staphylococcus aureus [13]) was 25 µg/mL (≈ 98.5 µM) and the MIC (Staphylococcus aureus [14]) was 25 µg/mL (≈ 98.5 µM). It also gave an MIC (Staphylococcus aureus [15]) of 25 µg/mL (≈ 98.5 µM), an MIC (Staphylococcus aureus [16]) of 25 µg/mL (≈ 98.5 µM) and an MIC (Staphylococcus aureus [17]) of 25 µg/mL (≈ 98.5 µM). It also gave an MIC (Staphylococcus aureus [18]) of 25 µg/mL (≈ 98.5 µM), an MIC (Staphylococcus aureus [19]) of 25 µg/mL (≈ 98.5 µM) and an MIC (Staphylococcus aureus [20]) of 50 µg/mL (≈ 197 µM). The MIC (Staphylococcus aureus [21]) was 25 µg/mL (≈ 98.5 µM), the MIC (Staphylococcus aureus [22]) was 25 µg/mL (≈ 98.5 µM) and the MIC (Staphylococcus aureus [23]) was 25 µg/mL (≈ 98.5 µM). The MIC (Staphylococcus aureus [24]) was 25 µg/mL (≈ 98.5 µM), the MIC [25] was 25 µg/mL (≈ 98.5 µM) and the MIC [26] was 25 µg/mL (≈ 98.5 µM). For the same compound, the MIC [27] was 25 µg/mL (≈ 98.5 µM), the MIC [28] was 12.5 µg/mL (≈ 49.3 µM) and the CC50 at 96 h [29] was 47 µM.
For `S=C(Nc1ccc(I)cc1)Nc1nc[nH]n1`, the zone of inhibition at 400 µg/disc (Bacillus subtilis) was 18 mm, the “diameter of the inhibition zone (DIZ)” value [1] was “inactive” and the zone of inhibition at 400 µg/disc (Enterococcus hirae) was 13 mm. It also gave a zone of inhibition at 400 µg/disc (Staphylococcus aureus [2]) of 13 mm, a zone of inhibition at 400 µg/disc (Staphylococcus aureus [3]) of 13 mm and a zone of inhibition at 400 µg/disc (Bacillus cereus) of 13 mm. For the same compound, the zone of inhibition at 400 µg/disc (Micrococcus luteus [4]) was 13 mm, the “diameter of the inhibition zone (DIZ)” value (Escherichia coli) was “inactive” and the “diameter of the inhibition zone (DIZ)” value (Proteus vulgaris) was “inactive”. For the same compound, the “diameter of the inhibition zone (DIZ)” value [5] was “inactive”, the “diameter of the inhibition zone (DIZ)” value (Candida albicans) was “inactive” and the “diameter of the inhibition zone (DIZ)” value (Candida parapsilosis) was “inactive”. For the same compound, the MIC (Staphylococcus aureus [6]) was 25 µg/mL (≈ 72.4 µM), the MIC (Staphylococcus aureus [7]) was 25 µg/mL (≈ 72.4 µM) and the MIC (Staphylococcus aureus [8]) was 25 µg/mL (≈ 72.4 µM). It also gave an MIC [9] of 25 µg/mL (≈ 72.4 µM), an MIC (Micrococcus luteus [10]) of 12.5 µg/mL (≈ 36.2 µM) and an MIC (Staphylococcus aureus [11]) of 25 µg/mL (≈ 72.4 µM). For the same compound, the MIC (Staphylococcus aureus [12]) was 25 µg/mL (≈ 72.4 µM), the MIC (Staphylococcus aureus [13]) was 25 µg/mL (≈ 72.4 µM) and the MIC (Staphylococcus aureus [14]) was 50 µg/mL (≈ 145 µM). The MIC (Staphylococcus aureus [15]) was 50 µg/mL (≈ 145 µM), the MIC (Staphylococcus aureus [16]) was 25 µg/mL (≈ 72.4 µM) and the MIC (Staphylococcus aureus [17]) was 50 µg/mL (≈ 145 µM). The MIC (Staphylococcus aureus [18]) was 25 µg/mL (≈ 72.4 µM), the MIC (Staphylococcus aureus [19]) was 50 µg/mL (≈ 145 µM) and the MIC (Staphylococcus aureus [20]) was 25 µg/mL (≈ 72.4 µM). The MIC (Staphylococcus aureus [21]) was 50 µg/mL (≈ 145 µM), the MIC (Staphylococcus aureus [22]) was 25 µg/mL (≈ 72.4 µM) and the MIC (Staphylococcus aureus [23]) was 50 µg/mL (≈ 145 µM). It also gave an MIC (Staphylococcus aureus [24]) of 50 µg/mL (≈ 145 µM), an MIC [25] of 50 µg/mL (≈ 145 µM) and an MIC [26] of 50 µg/mL (≈ 145 µM). The MIC [27] was 50 µg/mL (≈ 145 µM), the MIC [28] was 25 µg/mL (≈ 72.4 µM) and the CC50 at 96 h [29] was 46 µM.
